Results reported in ChEMBL document CHEMBL1137426, “Bivalent inhibitors of glutathione S-transferase: the effect of spacer length on isozyme selectivity” (Bioorg Med Chem Lett, 2006).
pIC50: −log10 of the molar value.

Assays:
Homo sapiens = species on record: Homo sapiens; assay: Selectivity for GST A1-1 over GST P1-1
Outline: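 Ratio of IC50s from CDNB–GSH conjugation assays. Each E. coli-expressed, purified enzyme at 20 nM, GSH and CDNB at the respective K_M. Inhibitor diluted from DMSO stock into water, final DMSO <1%. Absorbance at 340 nm for 1 min, four-log concentration span, triplicate.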

[1] = target: Glutathione S-transferase P (Homo sapiens, UniProt P09211); assay: Inhibition of GST P1-1
Chain of Glutathione S-transferase P (P09211 whole entry): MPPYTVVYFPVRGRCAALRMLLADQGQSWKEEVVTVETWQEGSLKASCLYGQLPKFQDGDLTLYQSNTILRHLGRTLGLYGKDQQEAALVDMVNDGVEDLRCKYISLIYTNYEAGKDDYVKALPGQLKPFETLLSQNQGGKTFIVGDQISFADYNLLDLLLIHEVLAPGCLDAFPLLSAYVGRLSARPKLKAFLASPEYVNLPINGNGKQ

[2] = target: T1, Glutathione S-transferase A1 (Homo sapiens, UniProt P08263); assay: Inhibition of GST A1-1
T1 sequence (P08263 whole entry): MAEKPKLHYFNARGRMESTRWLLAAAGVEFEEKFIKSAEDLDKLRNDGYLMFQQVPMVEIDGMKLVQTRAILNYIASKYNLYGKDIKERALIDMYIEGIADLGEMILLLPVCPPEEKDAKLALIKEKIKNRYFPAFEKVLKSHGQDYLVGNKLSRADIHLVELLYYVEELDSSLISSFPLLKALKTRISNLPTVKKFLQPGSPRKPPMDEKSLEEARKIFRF

Structure (SMILES)	Selectivity ratio (Homo sapiens)	pIC50 [1]	pIC50 [2]
C=C(CC)C(=O)c1ccc(OCC(=O)NCCCC(=O)NCc2cccc(C(N)=O)c2)c(Cl)c1Cl	1.1	4.82	4.86
C=C(CC)C(=O)c1ccc(OCC(=O)NCC(=O)NCc2cc(CNC(=O)CNC(=O)COc3ccc(C(=O)C(=C)CC)c(Cl)c3Cl)cc(C(N)=O)c2)c(Cl)c1Cl	29	6.15	7.62
C=C(CC)C(=O)c1ccc(OCC(=O)NCc2cc(CNC(=O)COc3ccc(C(=O)C(=C)CC)c(Cl)c3Cl)cc(C(N)=O)c2)c(Cl)c1Cl	30	–	7.49
C=C(CC)C(=O)c1ccc(OCC(=O)O)c(Cl)c1Cl [ETHACRYNIC ACID]	–	–	5.30
